In ChEMBL document CHEMBL4043223, “Structure-activity relationship study of small molecule inhibitors of the DEPTOR-mTOR interaction” (Bioorg Med Chem Lett, 2017):
pIC50: −log10 of the molar value. The source made the active and inactive calls. The rule behind the calls is not given here.

How the values were obtained:
RPMI-8226 [1] = test: Cytotoxicity against human RPMI8226 cells after 48 hrs by MTT assay; assay type: functional, cell-based; settings: RPMI-8226, 48 h
In short: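 MTT in RPMI-8226 cells: 1–2 × 10^4 cells per well in complete medium, exposed 48 h to a range of compound concentrations. MTT reduction to formazan read at 570 nm. Quadruplicate wells per group; OD given as % of DMSO-only control set at 100%. IC50 taken from the concentration series.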

MM1.S = test: Cytotoxicity against human MM1S cells after 48 hrs by MTT assay; assay type: functional, cell-based
In short: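 MM1.S myeloma cells (DEPTOR-over-expressing) in 48 h MTT: 1–2 × 10^4 cells per well, graded compound concentrations, formazan at 570 nm. Quadruplicate wells; survival as % of DMSO control; IC50 derived from the concentration range.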

[2] = molecular target: DEP domain-containing mTOR-interacting protein (Homo sapiens) (UniProt Q8TB45); test: Inhibition of mTOR binding to DEPTOR in human RPMI8226 cells assessed as increase in mTORC1-associated 4E-BP1 phosphorylation by Western blot analysis; assay type: cell-based
[3] = molecular target: DEP domain-containing mTOR-interacting protein (Homo sapiens) (UniProt Q8TB45); test: Inhibition of DEPTOR in human RPMI8226 cells assessed as upregulation of mTORC1-dependant p21 expression at 0.5 to 2 uM after 6 hrs by Western blot analysis; assay type: cell-based
[4] = molecular target: DEP domain-containing mTOR-interacting protein (Homo sapiens) (UniProt Q8TB45); test: Inhibition of mTOR binding to DEPTOR in human RPMI8226 cells at 0.5 uM treated 6 hrs followed by DEPTOR immunoprecipitation by immunoblotting analysis; assay type: cell-based
In short: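 Co-immunoprecipitation: 8226 cells treated 6 h with DMSO or 0.5 µM compound. DEPTOR immunoprecipitated; precipitates immunoblotted for DEPTOR and bound mTOR.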

[5] = Therapeutic index, ratio of IC50 for PBL (unknown origin) to IC50 for human RPMI8226 cells
In short: (§1)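 Normal peripheral blood lymphocytes tested head-to-head with 8226 myeloma cells in 48 h MTT assays. […] Therapeutic index = IC50(PBL)/IC50(8226).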

[6] = molecular target: DEP domain-containing mTOR-interacting protein (Homo sapiens) (UniProt Q8TB45); test: Inhibition of mTOR binding to DEPTOR in human RPMI8226 cells assessed as increase in mTORC1-associated S6 phosphorylation by Western blot analysis; assay type: cell-based
[7] = molecular target: DEP domain-containing mTOR-interacting protein (Homo sapiens) (UniProt Q8TB45); test: Inhibition of mTOR binding to DEPTOR in human RPMI8226 cells assessed as increase in mTORC1-associated p70 phosphorylation at 1 uM after 6 hrs by Western blot analysis; assay type: cell-based
In short: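 8226 cells exposed 6 h to compound, DMSO in untreated controls. Lysates run on 12.5% SDS-PAGE, transferred to PVDF, probed for phospho- and total p70. Densitometric phospho/total ratio expressed as fold versus parent compound B set at 1; mean ± SD, n = 4.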

RPMI-8226 [8] = test: Cytotoxicity against RAPTOR knockdown human RPMI8226 cells at 0.12 to 1 uM after 48 hrs by MTT assay; assay type: functional, cell-based
In short: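 8226 cells infected with lentivirus carrying shRAPTOR or control shSCRAMBLE, knockdown confirmed by immunoblot. Cells then incubated with increasing compound concentrations; MTT read-out after 48 h, formazan at 570 nm, as % of DMSO control.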

RPMI-8226 [9] = test: Cytotoxicity against human RPMI8226 cells after 48 hrs in presence of mTOR inhibitor pp242 by MTT assay; assay type: functional, cell-based
RPMI-8226 [10] = test: Induction of apoptosis in human RPMI8226 cells assessed as caspase3 activation in presence of mTOR inhibitor pp242 by cytofix/cytoperm staining based flow cytometry; assay type: functional, cell-based
[11] = molecular target: DEP domain-containing mTOR-interacting protein (Homo sapiens) (UniProt Q8TB45); test: Inhibition of mTOR binding to DEPTOR in human RPMI8226 cells assessed as increase in mTORC1-associated p70 phosphorylation at […] after 6 hrs by Western blot analysis; assay type: cell-based
PBL = test: Cytotoxicity against PBL (unknown origin) after 48 hrs by MTT assay; assay type: cell-based; in short: as §1
RPMI-8226 [12] = test: Induction of apoptosis in human RPMI8226 cells assessed as caspase3 activation at 0.12 to 2 uM after 48 hrs by cytofix/cytoperm staining based flow cytometry; assay type: functional, cell-based
In short: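 Caspase-3 flow cytometry 48 h after drug exposure of 8226 cells. 10^6 cells washed in PBS, fixed and permeabilized in cytofix/cytoperm, stained 30 min with PE-conjugated anti-active-caspase-3 (1:5 dilution). % apoptosis = drug-treated minus DMSO-control positives; mean ± SD, n = 4.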

[13] = molecular target: DEP domain-containing mTOR-interacting protein (Homo sapiens) (UniProt Q8TB45); test: Inhibition of mTOR binding to DEPTOR in human RPMI8226 cells assessed as increase in mTORC2-associated AKT phosphorylation at S473 residue by Western blot analysis; assay type: cell-based
[14] = molecular target: DEP domain-containing mTOR-interacting protein (Homo sapiens) (UniProt Q8TB45); test: Inhibition of mTOR binding to DEPTOR in human RPMI8226 cells assessed as increase in mTORC2-associated SGK phosphorylation by Western blot analysis; assay type: cell-based
[15] = molecular target: DEP domain-containing mTOR-interacting protein (Homo sapiens) (UniProt Q8TB45); test: Inhibition of mTOR binding to DEPTOR in human RPMI8226 cells assessed as decrease in AKT phosphorylation at […] residue by Western blot analysis; assay type: cell-based
RPMI-8226 [16] = test: Cytotoxicity against human RPMI8226 cells at 0.5 uM after 6 hrs by MTT assay; assay type: cell-based; settings: rpmi-8226, 6 h
RPMI-8226 [17] = test: Cytotoxicity against human RPMI8226 cells at 0.05 to 0.2 uM after 6 hrs by MTT assay; assay type: cell-based; settings: rpmi-8226, 6 h
RPMI-8226 [18] = test: Cytotoxicity against human RPMI8226 cells at 1 to 2 uM after 6 hrs by MTT assay; assay type: cell-based; settings: rpmi-8226, 6 h
[19] = molecular target: DEP domain-containing mTOR-interacting protein (Homo sapiens) (UniProt Q8TB45); test: Inhibition of mTOR binding to DEPTOR in human RPMI8226 cells at 1 uM treated 6 hrs followed by DEPTOR immunoprecipitation by immunoblotting analysis; assay type: cell-based
In short: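 RPMI8226 myeloma cells exposed to compound or DMSO for 6 h; DEPTOR immunoprecipitated from cell extracts, and precipitates immunoblotted for DEPTOR and co-precipitated mTOR. Proteins resolved by 12.5% SDS-PAGE, transferred to PVDF and detected with specific antibodies.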

Sequence of DEP domain-containing mTOR-interacting protein (Homo sapiens) (Q8TB45 whole entry, the tested form may be a part): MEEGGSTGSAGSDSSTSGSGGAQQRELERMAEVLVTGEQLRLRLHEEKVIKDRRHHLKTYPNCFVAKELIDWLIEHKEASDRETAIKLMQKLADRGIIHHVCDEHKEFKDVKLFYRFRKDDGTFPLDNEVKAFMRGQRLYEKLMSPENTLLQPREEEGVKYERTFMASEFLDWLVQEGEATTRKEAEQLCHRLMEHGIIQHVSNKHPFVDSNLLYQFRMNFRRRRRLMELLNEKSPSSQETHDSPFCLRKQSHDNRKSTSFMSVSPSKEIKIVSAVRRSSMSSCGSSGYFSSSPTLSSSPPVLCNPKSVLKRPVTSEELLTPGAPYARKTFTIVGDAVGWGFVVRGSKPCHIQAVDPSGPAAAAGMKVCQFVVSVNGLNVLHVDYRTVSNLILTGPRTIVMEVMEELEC

| SMILES | pIC50 (RPMI-8226 [1]) | pIC50 (MM1.S) | other results |
| --- | --- | --- | --- |
| Cc1ccc(C(=O)N(N=C2C(Cl)=C(Cl)C(Cl)=C2Cl)C(=O)c2ccc(C)cc2)cc1 | 6.30 | 6.30 | – |
| Fc1cccc(NN=C2C(Cl)=C(Cl)C(Cl)=C2Cl)c1 | 6.22 to 6.30 | 5.82 | – |
| ON=C1C(Cl)=C(Cl)C(Cl)=C1Cl | < 5.30 | – | – |
| CC(C)(C)NN=C1C(Cl)=C(Cl)C(Cl)=C1Cl | 5.30 to 5.52 | < 5.52 | – |
| CC(C)(C)OC(=O)NN=C1C(Cl)=C(Cl)C(Cl)=C1Cl | 6.96 to 7.00 | 6.22 | inhibition [2]: Active; inhibition [3]: Active; inhibition [4]: Active; Ratio IC50 [5]: 45.5; inhibition [6]: Active; inhibition [7]: Active; Activity (RPMI-8226 [8]): inactive; Activity (RPMI-8226 [9]): inactive; Activity (RPMI-8226 [10]): inactive; inhibition [11]: Active; pIC50 (PBL): 5.30; Activity (RPMI-8226 [12]): Active; inhibition [13]: Active; inhibition [14]: Active; inhibition [15]: Active |
| NN=c1c2ccccc2oc2ccccc12 | < 5.30 | < 5.30 | – |
| O=C(NN=C1C(Cl)=C(Cl)C(Cl)=C1Cl)c1ccccc1 | 6.22 | 6.10 | Activity (RPMI-8226 [16]): Toxic; Activity (RPMI-8226 [17]): Non-Toxic; Activity (RPMI-8226 [18]): Toxic |
| ClC1=C(Cl)C(Cl)=C(Cl)C1=NNc1ccccc1 | 6.15 to 6.22 | 5.70 | – |
| ClC1=C(Cl)C(Cl)=C(Cl)C1=NN(c1ccccc1)c1ccccc1 | < 5.52 | < 5.52 | – |
| Fc1cccc(NN=C2c3ccccc3-c3ccccc32)c1 | < 5.30 | < 5.30 | – |
| Fc1ccccc1NN=C1C(Cl)=C(Cl)C(Cl)=C1Cl | < 5.52 | < 5.52 | – |
| Cc1cccc(NN=C2C(Cl)=C(Cl)C(Cl)=C2Cl)c1 | 5.70 | < 5.52 | – |
| COC1(OC)C(Cl)=C(Cl)C(Cl)=C1Cl | < 5.30 | – | – |
| ClC1=C(Cl)C(Cl)=C(Cl)C1=NNC1CCCCC1 | 5.30 to 5.52 | < 5.52 | – |
| ClC1=C(Cl)C(Cl)=C(Cl)C1=NNc1cc(Cl)cc(Cl)c1 | 6.10 | 5.70 | – |
| CC(=O)NN=C1C(Cl)=C(Cl)C(Cl)=C1Cl | 6.00 | – | – |
| C#CC(C)(C)OC(=O)NN=C1C(Cl)=C(Cl)C(Cl)=C1Cl | < 5.30 | – | – |
| NN=C1C(Cl)=C(Cl)C(Cl)=C1Cl | 5.82 to 5.89 | 5.52 | inhibition [4]: inactive; Ratio IC50 [5]: 14.3; inhibition [7]: Active; inhibition [19]: Active; pIC50 (PBL): 4.70; Activity (RPMI-8226 [12]): Active |
| O=C(c1ccc(F)cc1)N(N=C1C(Cl)=C(Cl)C(Cl)=C1Cl)C(=O)c1ccc(F)cc1 | 6.60 to 6.70 | 6.52 | inhibition [3]: Active; Ratio IC50 [5]: 10; inhibition [7]: Active; inhibition [11]: Active; pIC50 (PBL): 5.70; Activity (RPMI-8226 [12]): Active |
| Fc1ccc(NN=C2C(Cl)=C(Cl)C(Cl)=C2Cl)cc1 | 6.15 to 6.22 | 5.89 | inhibition [4]: Active; Ratio IC50 [5]: 33; inhibition [7]: Active; Activity (RPMI-8226 [8]): inactive; inhibition [11]: Active; pIC50 (PBL): 4.70; Activity (RPMI-8226 [12]): Active |
| NN=C1c2ccccc2-c2ccccc21 | < 5.30 | – | – |
| CN(C)N=C1C(Cl)=C(Cl)C(Cl)=C1Cl | 5.52 to 5.89 | < 5.52 | – |
| COc1cccc(NN=C2C(Cl)=C(Cl)C(Cl)=C2Cl)c1 | < 5.52 | < 5.52 | – |
| C#CCOC(=O)NN=C1C(Cl)=C(Cl)C(Cl)=C1Cl | 6.10 | – | – |
| CC(C)(C)C(=O)NN=C1C(Cl)=C(Cl)C(Cl)=C1Cl | 6.92 to 7.05 | 5.70 | inhibition [3]: Active; Ratio IC50 [5]: 14; inhibition [7]: Active; inhibition [11]: Active; pIC50 (PBL): 5.90; Activity (RPMI-8226 [12]): Active |
| CC(C)(C)OC(=O)NN=C1c2ccccc2-c2ccccc21 | < 5.30 | < 5.30 | – |
| NN=C(c1ccccc1)c1ccccc1 | < 5.30 | < 5.30 | – |
| O=C(c1ccccc1)N(N=C1C(Cl)=C(Cl)C(Cl)=C1Cl)C(=O)c1ccccc1 | 6.10 | 5.70 | – |
